From PubChem
Compounds with a hit are over-represented: about 2.1% of the library has one in this group of screens.
MC4R antag cAMP: antagonists of human melanocortin 4 receptor (MC4R) | P32245 | MC4R-expressing cells, MTII-stimulated cAMP, LANCE TR-FRET | inhibition, % at 6.5 µM | actives 0.48% (n = 360,000);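 active means inhibition above its plate's cutoff, the mean of tested wells on that plate plus 3 SD, cut at about 29% in these data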
Target sequence (P32245 whole entry, looked up): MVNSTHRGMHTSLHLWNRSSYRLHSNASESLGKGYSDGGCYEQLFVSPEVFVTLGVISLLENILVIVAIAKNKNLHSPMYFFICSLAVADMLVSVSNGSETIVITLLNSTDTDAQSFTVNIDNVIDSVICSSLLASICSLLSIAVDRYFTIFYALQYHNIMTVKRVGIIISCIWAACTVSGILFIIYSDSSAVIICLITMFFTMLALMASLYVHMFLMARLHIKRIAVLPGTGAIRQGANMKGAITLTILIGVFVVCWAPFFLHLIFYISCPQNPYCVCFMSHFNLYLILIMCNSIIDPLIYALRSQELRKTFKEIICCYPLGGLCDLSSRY
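Material: U2OS-MC4R stable cell line | Reagent: Melanotan II challenge after compound preincubation | Doses: One concentration, 6.5 µM nominal | Incubation: 30-min compound preincubation, 1-h Melanotan II challenge, 1-h detection, room temperature | Signal: TR-FRET cAMP assay | Replicates: One well per compound, no replicates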
MC4R ag barr: activates human MC4R beta-arrestin recruitment; P32245; U2OS MC4R beta-arrestin complementation, luminescence; percent of melanotan II response, DMSO zero; activation, % at 8.9 µM; actives 0.98% (n = 360,000);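 active means activation above a per-plate cutoff, the mean activation of sample wells on that plate plus 3 SD, cut at about 8% in these data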
SMARCA2 activ: increases SMARCA2 function in MMTV reporter cells. MG213 cells, MMTV-luciferase reporter, dexamethasone, overnight. activation, % at 9.1 µM. actives 1% (n = 370,000). AID 652017; in the data active means activation above about 7.8%
CFTR F508del cor: CFTR F508del correction in bronchial cells; CFBE cells, YFP halide quenching; stimulated with forskolin plus potentiator P3; % fluorescence drop versus neutral controls; activity (quench increase), % at 7.58 µM; actives 0.36% (n = 350,000);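 active means mean added fluorescence quench of at least 8% versus neutral control, with both replicates also reaching 8%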;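 further: cells transiently co-express mutant CFTR-F508del with the halide-sensitive YFP; corrector assay measuring rescue of mutant channel to the surface after 24 h compound exposure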
A number is an active result; n = inactive; x = not tested or not shown.

SMILES	MC4R antag cAMP	MC4R ag barr	SMARCA2 activ	CFTR F508del cor
CC(=O)Nc1ccc(S(=O)(=O)Nc2nc3ccccc3nc2Nc2ccc(C(=O)O)c(O)c2)cc1	n	n	n	n
COc1ccc(-c2nc(NC(=O)c3ccc(OCC(=O)Nc4ccc(F)cc4)c(OC)c3)sc2C)cc1	n	44.6	n	x
COC(=O)c1cccc(NC(=O)Nc2ccc(Cl)cc2Cl)c1	n	9.0	n	n
Cc1ccc(NC(=O)Nc2ccc3c(c2)N(C)C(=O)CS3)nc1	n	9.4	n	n
O=C(NCCCN1CCOCC1)[C@H]1N[C@H]2c3ccc(C4=CCCCC4)c(=O)n3C[C@H]2[C@@H]1CO	x	x	x	n
CC(=O)c1cccc(Nc2c([N+](=O)[O-])c(=O)oc3ccccc23)c1	n	n	n	n
CN(C)c1ccc2c(c1)[C@@H]1C[C@@H](CC(=O)NCc3ccc(Oc4ccccc4)cc3)O[C@H](CO)[C@@H]1O2	x	x	x	17
CC1CC(C)CN(S(=O)(=O)c2ccc(Cl)cc2)C1 (configuration not stated)	n	9.2	n	n
CCCOc1cccc(C(=O)Nc2ccc(Br)cc2F)c1	n	n	13	x
Cc1cccc(N2CCN(C(=O)c3ccc4[nH]c(C)c(C)c4c3)CC2)c1C	n	n	n	11
COC(=O)c1ccc(NCc2c(O)ccc(O)c2Br)cc1Cl	n	n	n	n
Cc1onc(-c2ccccc2Cl)c1C(=O)N1CCN(c2ccccc2)CC1	n	n	n	x
COc1ccccc1OCCNC(=O)CNC(=O)c1ccc(C(C)(C)C)cc1	n	n	n	n
COc1ccccc1NS(=O)(=O)c1ccc2oc(SC)nc2c1	n	n	n	n
COc1ccc(C(=O)Cn2nc(CNc3ccc(Br)cc3)[n+]3c2CCCCC3)cc1	n	n	n	n
CCN(CCCNC(=O)Cn1ncc2c(=O)oc3ccccc3c21)c1cccc(C)c1	n	9.4	n	n
COc1ccccc1-c1nc(S(=O)(=O)c2ccccc2)c(N2CCCCC2)o1	32	n	n	n
COCC(=O)N(C)C[C@H]1Oc2cc(C#CCC3CCCC3)ccc2S(=O)(=O)N([C@H](C)CO)C[C@H]1C	x	x	x	n
C[C@H]1CN([C@@H](C)CO)C(=O)c2cc(NC(=O)Cc3ccccc3)ccc2O[C@H]1CN(C)CC1CC1	x	x	x	n
COc1ccc2c(c1OC)C(=O)N(c1cccc(C)c1)C2	n	n	n	x
Cc1cc(N)n(-c2cc(C)c3ccccc3n2)n1	n	n	7.9	n
O=C1/C(=C\c2ccco2)CCC/C1=C\c1ccco1	n	n	16	x
COc1ccc(C(=O)N2CCN(c3ccc([N+](=O)[O-])c(-n4nc(C)cc4C)c3)CC2)cc1	n	n	11.6	x
CNC(=O)C[C@H]1CC[C@@H]2[C@H](COC[C@@H](O)CN2C(=O)Nc2ccc3c(c2)OCO3)O1	x	x	x	n
C[C@@H]1CN([C@H](C)CO)C(=O)Cc2cc(NS(=O)(=O)c3ccc(Cl)cc3)ccc2O[C@H]1CN(C)Cc1ccc(C(=O)O)cc1	x	x	x	n
SMILES	MC4R antag cAMP	MC4R ag barr	SMARCA2 activ	CFTR F508del cor
Cc1ccc(/C=N/NC(=O)C2COc3ccccc3O2)s1 (configuration not stated)	n	n	n	11.0
C[C@H]1CN([C@@H](C)CO)C(=O)Cc2cc(N(C)C)ccc2O[C@@H]1CN(C)S(=O)(=O)c1cccs1	x	x	x	n
O=C(Nc1cc(Cl)ccc1Oc1ccccc1)c1ccc(F)cc1	n	n	n	x
CCNC(=O)C[C@@H]1CC[C@@H]2[C@@H](COc3ccc(NS(C)(=O)=O)cc3C(=O)N2C)O1	x	x	x	n
CN(C)CCCn1c(=O)n(CCc2ccccc2)c(=O)c2c3c(sc21)CCCCC3	n	n	n	n
O=C(COC(=O)COc1ccccc1F)NCCc1ccc(F)cc1	n	n	n	9.1
CC1CCN(S(=O)(=O)c2ccc(C(=O)Nc3ccccc3-c3nc4ccccc4[nH]3)cc2)CC1	n	n	9.7	x
CCOc1ccc(C(=O)NNC(=O)CCNC(=O)c2ccc(Br)cc2)cc1OC	n	n	n	21
CN(C)C(=O)C[C@H]1CC[C@H]2[C@@H](COC[C@H](O)CN2S(=O)(=O)c2ccccc2)O1	x	x	x	n
Cc1ccc(S(=O)(=O)Nc2cccc3c2O[C@H](CN(C)S(=O)(=O)c2cccs2)[C@@H](C)CN([C@@H](C)CO)C3=O)cc1	x	x	x	n
CCc1nc(N)nc(N)c1-c1ccc(Cl)c([N+](=O)[O-])c1	n	n	n	9.1
COCC#Cc1cnc2c(c1)C(=O)N([C@@H](C)CO)C[C@H](C)[C@H](CN(C)C(=O)CCN1CCCCC1)O2	x	x	x	n
COc1ccc(/C=N/NC(=O)c2c(C)nc3ccc(Br)cn23)cc1OC	n	n	n	10
C[C@@H]1CN([C@@H](C)CO)C(=O)c2cc(NC(=O)Nc3ccccc3)ccc2O[C@@H](C)CCCCO[C@@H]1CN(C)S(=O)(=O)c1cccs1	x	x	x	n
CN(C)CCCn1c(N)c(C#N)c2nc3ccccc3nc21	n	n	n	n
Cc1cc(=O)oc2cc(NC(=O)C3COc4ccccc4O3)ccc12 (configuration not stated)	n	10.6	n	x
C=C(CN(C)C)C(=O)c1ccc2c(c1)OCO2	31	n	n	n
COc1ccccc1NS(=O)(=O)c1ccc(C)c(C(=O)Nc2cc(C)on2)c1	n	n	n	8.8
COc1ccc(NC(=O)c2ccco2)cc1NC(=O)c1ccccc1F	n	9.4	n	n
Cc1ccc(-c2nc(CSCC(=O)Nc3cc(C)on3)c(C)o2)cc1	n	n	n	8.4
COc1ccc([C@@H]2[C@@H]3C(=O)N(C(C)(C)C)C(=O)[C@@H]3[C@]3(Cc4ccccc4)C(=O)N(c4ccc(C(F)(F)F)cc4)C(=O)N23)cc1	n	n	n	9.0
O=C(NC(=S)Nc1ccc2oc(=O)ccc2c1)c1ccccc1F	n	8.4	n	n
C[C@@H]1CN([C@@H](C)CO)C(=O)Cc2cc(NS(=O)(=O)c3ccc(Cl)cc3)ccc2O[C@@H]1CN(C)S(C)(=O)=O	x	x	x	n
CO[C@@H]1CN(C)C(=O)c2ccc(NC(=O)C3CC3)cc2OC[C@@H](C)N(Cc2cc(F)ccc2F)C[C@H]1C	x	x	x	n
NC(CCc1ccccc1)c1csc(NC(=O)Nc2cccc(Cl)c2)n1 (configuration not stated)	n	n	n	n
SMILES	MC4R antag cAMP	MC4R ag barr	SMARCA2 activ	CFTR F508del cor
O=C(NC1CCC1)[C@@H]1[C@@H](CO)[C@@H]2Cn3c(ccc(C4=CCCCC4)c3=O)[C@H]1N2CC1CC1	x	x	x	n
Cc1ccc(C)c(N2CCN(C(=O)CCCOc3cc(=O)n(C)c4ccccc34)CC2)c1	n	12	n	x
CN(C)CC(=O)N1CCCCN2[C@H](CO)[C@H](c3ccc(/C=C/c4ccccc4)cc3)[C@@H]2C1	x	x	x	n
CCc1ccccc1N(C)S(=O)(=O)c1ccc(-c2cc(C)no2)s1	n	n	n	8.2
Cc1cccc(C(=O)Nc2cccc(C(=O)N/N=C/c3cccc(C)n3)c2)c1	n	n	n	n
CS(=O)(=O)c1ccc(Cl)c(NC(=O)COC(=O)CNC(=O)c2ccc3ccccc3c2)c1	n	n	n	n
Clc1ccc(CNCc2cccs2)cc1Cl	n	n	n	x
